Test [1] has as its system SK-BR-3. Put plainly: Growth inhibition of human SKBR3 cells after 48 hrs by MTT assay. Type of test: functional, cell-based. The following applies: SK-BR-3, 48 h. The gist of the method:
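Cells were seeded for 24 h, then exposed to a range of compound concentrations (DMSO ≤0.1% final) for 48 h. MTT (0.5 mg/mL) was added for 2 h, formazan was dissolved in DMSO and A570 read. Six replicates; IC50 from nonlinear regression.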
Background: Tetrazolium assays rely on reduction of a dye to a coloured formazan, in cell work by metabolically active cells.

Test [2] deals with T1, Tubulin (Homo sapiens) (UniProt P68371+Q9H4B7+P0DPH7+P68366+Q13509+Q71U36+P04350+Q3ZCM7+P07437+P68363+Q9BQE3+Q6PEY2+Q13885+Q9BVA1+Q9BUF5). Nature of the test: Inhibition of tubulin polymerization in human SKBR3 cells assessed as microtubule disorganization at 0.5 to 1 uM after 12 hrs by fluorescence microscopic analysis. The settings on record: SK-BR-3. The format is cell-based. The method in brief: (§1)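 SKBR-3 cells in chamber slides were grown to 70% confluence, then treated with 0.5 or 1 μM compound for 12 and 24 h; untreated cells and 0.05 μM nocodazole served as controls. Cells were fixed in 4% paraformaldehyde, permeabilized with 0.2% Triton X-100 and blocked with 2% goat serum. They were stained with biotinylated anti-tubulin (1:200, overnight 4 °C) plus Alexa Fluor 488 streptavidin and imaged by fluorescence microscopy.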

The species named for test [3] is Bos taurus. Put plainly: Inhibition of bovine brain tubulin polymerization after 20 mins by spectrophotometric analysis.
The target in test [4] is T1, Tubulin (Homo sapiens). Put plainly: Inhibition of tubulin polymerization in human SKBR3 cells assessed as microtubule disorganization at 0.5 to 1 uM after 24 hrs by fluorescence microscopic analysis. Type of test: cell-based. The following applies: SK-BR-3. The method in brief: as §1
In test [5] the target is T1, Tubulin (Homo sapiens). Nature of the test: Inhibition of tubulin polymerization in human SKBR3 cells assessed as decrease in microtubule density at 0.5 to 1 uM after 12 hrs by fluorescence microscopic analysis. Type of test: cell-based. The following applies: SK-BR-3. The gist of the method:
as §1

The target of test [6] is T1, Tubulin (Homo sapiens). Nature of the test: Inhibition of tubulin polymerization in human SKBR3 cells assessed as decrease in microtubule density at 0.5 to 1 uM after 24 hrs by fluorescence microscopic analysis. The format is cell-based. The following applies: SK-BR-3. The gist of the method: as §1
Test [7] has as its target Heat shock protein beta-1 (Homo sapiens) (UniProt P04792). Put plainly: Binding affinity to pure Hsp27 in human SKBR3 cell lysate at 2 uM after 1 hr by Western blot analysis. The settings on record: SK-BR-3.
Test [8] shares this target. Nature of the test: Inhibition of Hsp27 phosphorylation in human SKBR3 cells at 0.5 to 1 uM after 24 hrs by Western blot analysis. The following applies: SK-BR-3. (In general: A western blot detects proteins with antibodies after separation by electrophoresis.)
Test [9] has the same target. Nature of the test: Induction of Hsp27 phosphorylation in human SKBR3 cells at 50 to 100 nM after 24 hrs by SDS-PAGE analysis. The format is cell-based. The following applies: SK-BR-3. The gist of the method: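 SKBR-3 cells were treated for 24 h with 50 and 100 nM nocodazole, with compound or KRIBB3 run alongside. Lysates (50 μg protein) were separated on 12% SDS-PAGE and transferred to PVDF. Membranes were blocked 1 h and probed for pSer78 Hsp27, with total Hsp27 and actin as loading controls, then detected by HRP secondary and ECL.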

In test [10] the test system is SK-BR-3. Put plainly: Binding affinity to pure beta-tubulin in human SKBR3 cell lysate at 25 to 50 uM after 1 hr by Western blot analysis. The format is cell-free. The gist of the method: (§2)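 Pure proteins, 10 μM bovine brain tubulin or recombinant Hsp27, were tested in separate experiments. Each was incubated with 2 μM biotinylated probe for 1 h at room temperature, then with neutravidin resin for 30 min. After five washes with binding buffer, bound protein was eluted twice with buffer containing compound at 25 and 50 μM. Eluates and resin were denatured, run on SDS-PAGE, transferred to PVDF and probed with α-/β-tubulin or Hsp27 antibodies.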

The test system of test [11] is SK-BR-3. Nature of the test: Binding affinity to alpha-tubulin in human SKBR3 cell lysate at 25 uM after 30 mins by mass spectrometric analysis. Type of test: cell-free. The method in brief: (§3)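 SKBR-3 cells (1.0 × 10^7) were lysed in NP-40 buffer with protease inhibitors and sonicated. Lysate was incubated with biotinylated probe (25 μM final) for 1 h at room temperature, then with neutravidin resin for 30 min. After five binding-buffer washes, bound proteins were eluted with buffer containing compound at 25 and 50 μM. Resin was boiled in SDS buffer. Samples were run on SDS-PAGE and silver-stained; bands were trypsin-digested in-gel and analysed by LC-QTOF/MS.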

Test [12] concerns SK-BR-3. Put plainly: Binding affinity to pure alpha-tubulin in human SKBR3 cell lysate at 25 to 50 uM after 1 hr by Western blot analysis. The format is cell-free. The gist of the method: as §2
The species entered for test [13] is Bos taurus. Nature of the test: Binding affinity to bovine brain tubulin at 2 uM after 1 hr by SDS-PAGE analysis in preincubated with 10 uM colchicine. The method in brief: (§4)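 Bovine brain tubulin (10 μM) was preincubated with 10 μM colchicine or paclitaxel for 1 h at room temperature. It was then incubated with 2 μM biotinylated probe in binding buffer for 1 h at room temperature and loaded onto a neutravidin resin column for 30 min. The resin was washed five times with binding buffer, then twice with buffer containing compound (25, 50 μM). Eluates and resin were analysed by SDS-PAGE and Western blot with tubulin antibody.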

Test [14] relates to SK-BR-3. Put plainly: Binding affinity to beta-tubulin in human SKBR3 cell lysate at 25 uM after 30 mins by mass spectrometric analysis. Type of test: cell-free. The method in brief:
as §3

The species entered for test [15] is Bos taurus. Nature of the test: Binding affinity to bovine brain tubulin at 2 uM after 1 hr by SDS-PAGE analysis in preincubated with 10 uM paclitaxel. The gist of the method:
as §4

Test [16] has as its target Heat shock protein beta-1 (Homo sapiens) (UniProt P04792). Put plainly: Binding affinity to Hsp27 in human SKBR3 cell lysate at 25 uM after 30 mins by mass spectrometric analysis. Type of test: cell-free. The settings on record: SK-BR-3. The gist of the method:
as §3

Test [17] has the same target. Nature of the test: Binding affinity to pure Hsp27 in human SKBR3 cell lysate at 25 to 50 uM after 1 hr by Western blot analysis. Type of test: cell-free. The settings on record: SK-BR-3. The gist of the method:
as §2

The source made the active and inactive calls. The calls are words filed in the database; no cut-off is given here.

Heat shock protein beta-1 (Homo sapiens), sequence (P04792 whole entry): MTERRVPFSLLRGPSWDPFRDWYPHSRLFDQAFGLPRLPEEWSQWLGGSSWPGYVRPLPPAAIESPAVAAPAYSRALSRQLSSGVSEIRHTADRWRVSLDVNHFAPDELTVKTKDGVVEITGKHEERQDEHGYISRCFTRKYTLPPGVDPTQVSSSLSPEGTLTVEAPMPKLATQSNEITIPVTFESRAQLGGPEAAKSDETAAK

Regarding `Cc1ccc(C)c(COc2cc(NC(=O)Cc3ccccc3)ccc2N(C)S(C)(=O)=O)c1`, the midpoint of inhibition in the test with SK-BR-3 [1], the IC50, lay at 121 µM.

With `Cc1ccc(C)c(COc2cc(NC(=O)c3ccc4c(c3)OCO4)ccc2N(C)S(C)(=O)=O)c1`, the inhibition result on Tubulin (Homo sapiens) [2], on Tubulin (Homo sapiens) [4], at Tubulin (Homo sapiens) [5] and on Tubulin (Homo sapiens) [6] was “Active” each time. In addition, the inhibition entry in the test listed under Bos taurus [3] is “Dose-dependent effect”.

Take `CCc1cc(-c2oncc2-c2ccc(OC)cc2)c(O)cc1OC`: the result in test [7] was Active. For the same compound, the inhibition entry in test [8] was “Active”.

As for `CN(c1ccc(NC(=O)c2ccc3c(c2)OCO3)cc1OCc1ccccc1)S(C)(=O)=O`, in the test with SK-BR-3 [1], the IC50 (commonly the midpoint of a concentration-inhibition curve) was 62.9 µM.

Take `COC(=O)Nc1nc2cc(C(=O)c3cccs3)ccc2[nH]1`: in [9], the result was Active.

With `Cc1ccc(C)c(COc2cc(NC(=O)c3ccc4c(c3)OCO4)ccc2N(CCCCCCNC(=O)CCCC[C@H]2SC[C@H]3NC(=O)N[C@H]32)S(C)(=O)=O)c1`, the result (in the test with SK-BR-3 [10]; in the test with SK-BR-3 [11]; in the test with SK-BR-3 [12]; with SK-BR-3 [14]; in the test listed under Bos taurus [15]; in test [16]) was Active. Also, the outcome in test [17] was Active. The compound also returned an IC50 in the test with SK-BR-3 [1] of 2 µM. The outcome in the test listed under Bos taurus [13] was inactive.
